ChEMBL document CHEMBL1156088, “Synthesis and biological activity of novel oxazolidinones” (2009)
Values after ≈ are worked out from the molar mass of the structure shown.

Each compound was assayed on Staphylococcus aureus (assay: Antibacterial activity against Staphylococcus aureus ATCC 25923 by NCCLS method).
Format: functional
Outline: (§1)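 In vitro MIC determination by the NCCLS method against a panel of gram-positive bacteria. Two oxazolidinone reference standards were tested alongside.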

Structure (SMILES)	MIC [µg/mL]
O=C(NC[C@H]1CN(c2ccc(N3CCN(Cc4ccc([N+](=O)[O-])o4)CC3)c(F)c2)C(=O)O1)c1ccc([N+](=O)[O-])o1	8 (≈ 14.3 µM)
O=C(NC[C@H]1CN(c2ccc(N3CCN(Cc4ccc([N+](=O)[O-])o4)CC3)c(F)c2)C(=O)O1)c1ccc(Br)o1	> 16
O=C(/C=C/c1ccc(F)cc1)NC[C@H]1CN(c2ccc(N3CCN(Cc4ccc([N+](=O)[O-])o4)CC3)c(F)c2)C(=O)O1	> 16
O=C(NC[C@H]1CN(c2ccc(N3CCN(Cc4ccc([N+](=O)[O-])o4)CC3)c(F)c2)C(=O)O1)c1cc2ccccc2o1	> 16
O=C1O[C@@H](COc2ccon2)CN1c1ccc(N2CCN(Cc3ccc([N+](=O)[O-])o3)CC2)c(F)c1	> 16
CC(=O)NC[C@H]1CN(c2ccc(N3CCN(Cc4ccc([N+](=O)[O-])o4)CC3)c(F)c2)C(=O)O1 [RANBEZOLID]	1 (≈ 2.17 µM)

The compounds below were run on Streptococcus pneumoniae (assay: Antibacterial activity against Streptococcus pneumoniae ATCC 6303 by NCCLS method).
Format: functional
Outline: as §1

Structure (SMILES)	MIC [µg/mL]
O=C(NC[C@H]1CN(c2ccc(N3CCN(Cc4ccc([N+](=O)[O-])o4)CC3)c(F)c2)C(=O)O1)c1ccc([N+](=O)[O-])o1	8 (≈ 14.3 µM)
O=C(NC[C@H]1CN(c2ccc(N3CCN(Cc4ccc([N+](=O)[O-])o4)CC3)c(F)c2)C(=O)O1)c1ccc(Br)o1	> 16
O=C(/C=C/c1ccc(F)cc1)NC[C@H]1CN(c2ccc(N3CCN(Cc4ccc([N+](=O)[O-])o4)CC3)c(F)c2)C(=O)O1	> 16
O=C(NC[C@H]1CN(c2ccc(N3CCN(Cc4ccc([N+](=O)[O-])o4)CC3)c(F)c2)C(=O)O1)c1cc2ccccc2o1	> 16
O=C1O[C@@H](COc2ccon2)CN1c1ccc(N2CCN(Cc3ccc([N+](=O)[O-])o3)CC2)c(F)c1	> 16
CC(=O)NC[C@H]1CN(c2ccc(N3CCN(Cc4ccc([N+](=O)[O-])o4)CC3)c(F)c2)C(=O)O1 [RANBEZOLID]	0.125 (≈ 0.271 µM)

These compounds were tested on Staphylococcus aureus (assay: Antibacterial activity against methicillin-resistant Staphylococcus aureus 33 by NCCLS method).
Format: functional
Outline: (§2)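 In vitro MIC determined by the NCCLS method against a panel of gram-positive bacteria. Ranbezolid and linezolid were run alongside as reference standards.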

Structure (SMILES)	MIC [µg/mL]
O=C(NC[C@H]1CN(c2ccc(N3CCN(Cc4ccc([N+](=O)[O-])o4)CC3)c(F)c2)C(=O)O1)c1ccc([N+](=O)[O-])o1	2 (≈ 3.58 µM)
O=C(NC[C@H]1CN(c2ccc(N3CCN(Cc4ccc([N+](=O)[O-])o4)CC3)c(F)c2)C(=O)O1)c1ccc(Br)o1	> 16
O=C(/C=C/c1ccc(F)cc1)NC[C@H]1CN(c2ccc(N3CCN(Cc4ccc([N+](=O)[O-])o4)CC3)c(F)c2)C(=O)O1	> 16
O=C(NC[C@H]1CN(c2ccc(N3CCN(Cc4ccc([N+](=O)[O-])o4)CC3)c(F)c2)C(=O)O1)c1cc2ccccc2o1	> 16
O=C1O[C@@H](COc2ccon2)CN1c1ccc(N2CCN(Cc3ccc([N+](=O)[O-])o3)CC2)c(F)c1	> 16
CC(=O)NC[C@H]1CN(c2ccc(N3CCN(Cc4ccc([N+](=O)[O-])o4)CC3)c(F)c2)C(=O)O1 [RANBEZOLID]	2 (≈ 4.33 µM)

These compounds were tested on Streptococcus pyogenes (assay: Antibacterial activity against Streptococcus pyogenes ATCC 19615 by NCCLS method).
Format: functional
Outline: as §1

Structure (SMILES)	MIC [µg/mL]
O=C(NC[C@H]1CN(c2ccc(N3CCN(Cc4ccc([N+](=O)[O-])o4)CC3)c(F)c2)C(=O)O1)c1ccc([N+](=O)[O-])o1	> 8
O=C(NC[C@H]1CN(c2ccc(N3CCN(Cc4ccc([N+](=O)[O-])o4)CC3)c(F)c2)C(=O)O1)c1ccc(Br)o1	> 16
O=C(/C=C/c1ccc(F)cc1)NC[C@H]1CN(c2ccc(N3CCN(Cc4ccc([N+](=O)[O-])o4)CC3)c(F)c2)C(=O)O1	> 16
O=C(NC[C@H]1CN(c2ccc(N3CCN(Cc4ccc([N+](=O)[O-])o4)CC3)c(F)c2)C(=O)O1)c1cc2ccccc2o1	> 16
O=C1O[C@@H](COc2ccon2)CN1c1ccc(N2CCN(Cc3ccc([N+](=O)[O-])o3)CC2)c(F)c1	> 16
CC(=O)NC[C@H]1CN(c2ccc(N3CCOCC3)c(F)c2)C(=O)O1 [LINEZOLID]	2 (≈ 5.93 µM)
CC(=O)NC[C@H]1CN(c2ccc(N3CCN(Cc4ccc([N+](=O)[O-])o4)CC3)c(F)c2)C(=O)O1 [RANBEZOLID]	0.125 (≈ 0.271 µM)

What follows are compounds tested on Enterococcus faecium (assay: Antibacterial activity against vancomycin-resistant Enterococcus faecium 6A by NCCLS method).
Format: functional
Outline: as §2

Structure (SMILES)	MIC [µg/mL]
O=C(NC[C@H]1CN(c2ccc(N3CCN(Cc4ccc([N+](=O)[O-])o4)CC3)c(F)c2)C(=O)O1)c1ccc([N+](=O)[O-])o1	> 8
O=C(NC[C@H]1CN(c2ccc(N3CCN(Cc4ccc([N+](=O)[O-])o4)CC3)c(F)c2)C(=O)O1)c1ccc(Br)o1	> 16
O=C(/C=C/c1ccc(F)cc1)NC[C@H]1CN(c2ccc(N3CCN(Cc4ccc([N+](=O)[O-])o4)CC3)c(F)c2)C(=O)O1	> 16
O=C(NC[C@H]1CN(c2ccc(N3CCN(Cc4ccc([N+](=O)[O-])o4)CC3)c(F)c2)C(=O)O1)c1cc2ccccc2o1	> 16
O=C1O[C@@H](COc2ccon2)CN1c1ccc(N2CCN(Cc3ccc([N+](=O)[O-])o3)CC2)c(F)c1	> 16
CC(=O)NC[C@H]1CN(c2ccc(N3CCOCC3)c(F)c2)C(=O)O1 [LINEZOLID]	2 (≈ 5.93 µM)
CC(=O)NC[C@H]1CN(c2ccc(N3CCN(Cc4ccc([N+](=O)[O-])o4)CC3)c(F)c2)C(=O)O1 [RANBEZOLID]	2 (≈ 4.33 µM)

The compounds below were run on Staphylococcus aureus (assay: Antibacterial activity against Staphylococcus aureus 15187 by NCCLS method).
Format: functional
Outline: as §1

Structure (SMILES)	MIC [µg/mL]
O=C(NC[C@H]1CN(c2ccc(N3CCN(Cc4ccc([N+](=O)[O-])o4)CC3)c(F)c2)C(=O)O1)c1ccc([N+](=O)[O-])o1	2 (≈ 3.58 µM)
O=C(NC[C@H]1CN(c2ccc(N3CCN(Cc4ccc([N+](=O)[O-])o4)CC3)c(F)c2)C(=O)O1)c1ccc(Br)o1	> 16
O=C(/C=C/c1ccc(F)cc1)NC[C@H]1CN(c2ccc(N3CCN(Cc4ccc([N+](=O)[O-])o4)CC3)c(F)c2)C(=O)O1	> 16
O=C(NC[C@H]1CN(c2ccc(N3CCN(Cc4ccc([N+](=O)[O-])o4)CC3)c(F)c2)C(=O)O1)c1cc2ccccc2o1	> 16
O=C1O[C@@H](COc2ccon2)CN1c1ccc(N2CCN(Cc3ccc([N+](=O)[O-])o3)CC2)c(F)c1	> 16

Each compound was assayed on Staphylococcus aureus (assay: Antibacterial activity against methicillin-resistant Staphylococcus aureus 562 by NCCLS method).
Format: functional
Outline: as §2

Structure (SMILES)	MIC [µg/mL]
O=C(NC[C@H]1CN(c2ccc(N3CCN(Cc4ccc([N+](=O)[O-])o4)CC3)c(F)c2)C(=O)O1)c1ccc([N+](=O)[O-])o1	1 (≈ 1.79 µM)
O=C(NC[C@H]1CN(c2ccc(N3CCN(Cc4ccc([N+](=O)[O-])o4)CC3)c(F)c2)C(=O)O1)c1ccc(Br)o1	> 16
O=C(/C=C/c1ccc(F)cc1)NC[C@H]1CN(c2ccc(N3CCN(Cc4ccc([N+](=O)[O-])o4)CC3)c(F)c2)C(=O)O1	> 16
O=C(NC[C@H]1CN(c2ccc(N3CCN(Cc4ccc([N+](=O)[O-])o4)CC3)c(F)c2)C(=O)O1)c1cc2ccccc2o1	> 16
O=C1O[C@@H](COc2ccon2)CN1c1ccc(N2CCN(Cc3ccc([N+](=O)[O-])o3)CC2)c(F)c1	> 16
CC(=O)NC[C@H]1CN(c2ccc(N3CCN(Cc4ccc([N+](=O)[O-])o4)CC3)c(F)c2)C(=O)O1 [RANBEZOLID]	2 (≈ 4.33 µM)

These compounds were tested on Enterococcus faecalis (assay: Antibacterial activity against Enterococcus faecalis ATCC 29212 by NCCLS method).
Format: functional
Outline: as §1

Structure (SMILES)	MIC [µg/mL]
O=C(NC[C@H]1CN(c2ccc(N3CCN(Cc4ccc([N+](=O)[O-])o4)CC3)c(F)c2)C(=O)O1)c1ccc([N+](=O)[O-])o1	4 (≈ 7.16 µM)
O=C(NC[C@H]1CN(c2ccc(N3CCN(Cc4ccc([N+](=O)[O-])o4)CC3)c(F)c2)C(=O)O1)c1ccc(Br)o1	> 16
O=C(/C=C/c1ccc(F)cc1)NC[C@H]1CN(c2ccc(N3CCN(Cc4ccc([N+](=O)[O-])o4)CC3)c(F)c2)C(=O)O1	> 16
O=C(NC[C@H]1CN(c2ccc(N3CCN(Cc4ccc([N+](=O)[O-])o4)CC3)c(F)c2)C(=O)O1)c1cc2ccccc2o1	> 16
O=C1O[C@@H](COc2ccon2)CN1c1ccc(N2CCN(Cc3ccc([N+](=O)[O-])o3)CC2)c(F)c1	> 16
CC(=O)NC[C@H]1CN(c2ccc(N3CCN(Cc4ccc([N+](=O)[O-])o4)CC3)c(F)c2)C(=O)O1 [RANBEZOLID]	2 (≈ 4.33 µM)
